In assay [1] the test system is NCI-H460. Put plainly: Induction of apoptosis in human NCI-H460 cells assessed as necrotic cells after 12 hrs by Annexin V-FITC/propidium iodide staining based flow cytometry (reference value: 0.93%). The format is functional. A general note: A flow cytometer gives signals particle by particle.
Assay [2] has as its system NCI-H460. The assay is described as follows: Induction of apoptosis in human NCI-H460 cells assessed as late apoptotic cells after 12 hrs by Annexin V-FITC/propidium iodide staining based flow cytometry (reference value: 2.54%). The format is functional.
Assay [3] deals with NCI-H460. Put plainly: Induction of apoptosis in human NCI-H460 cells assessed as live cells after 12 hrs by Annexin V-FITC/propidium iodide staining based flow cytometry (reference value: 91.81%). The format is functional.
The test system of assay [4] is NCI-H460. Put plainly: Induction of apoptosis in human NCI-H460 cells assessed as early apoptotic cells after 12 hrs by Annexin V-FITC/propidium iodide staining based flow cytometry (reference value: 4.72%). It counts as functional.
Assay [5] relates to NCI-H460. Put plainly: Induction of Nur77 protein expression in human NCI-H460 cells at 20 nM after 3 hrs by Western blot assay. It counts as functional, cell-based. A digest of the protocol: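 NIH-H460 cells exposed to 20 nM glycoside for 3 h and lysed. Equal lysate amounts run on 8% SDS-PAGE and blotted to PVDF, then blocked in 5% milk/TBST for 1 h. Anti-Nur77 (1:1000) applied overnight at 4 °C, secondary antibody for 1 h, ECL detection. β-actin (1:10000) reprobe served as loading control.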
On the technique in general: Immunoblotting shows a protein as a band on a membrane.

In assay [6] the test system is NCI-H460. The assay is described as follows: Induction of apoptosis in human NCI-H460 cells assessed as early apoptotic cells at 20 nM after 12 hrs by Annexin V-FITC/propidium iodide staining based flow cytometry (reference value: 4.72%). The format is functional. A digest of the protocol: (§1)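 NIH-H460 cells seeded at 1 × 10^5/well and given 20 nM glycoside for 12 h. Cells trypsinized, spun at 1,500 rpm for 5 min and resuspended in Annexin V binding buffer. Annexin V-FITC stain for 15 min, then propidium iodide for 5 min. Populations quantified by FACS Calibur flow cytometry.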

In assay [7] the target is Nuclear receptor subfamily 4immunitygroup A member 1 (Homo sapiens) (UniProt P22736). Put plainly: Induction of Nur77 protein translocation from nucleus to cytoplasm in human NCI-H460 cells at 20 nM by DAPI staining based immunofluorescence microscopic method. The format is cell-based. Particulars: TDE = time-dependent effect. The procedure, abridged: (§2)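 NIH-H460 cells given 20 nM glycoside for 3, 6 and 9 h. Cells permeabilized with 0.1% Triton X-100 for 15 min and blocked in 1% BSA for 30 min. Anti-Nur77 applied at 37 °C for 1 h, then Cy3 anti-rabbit IgG for 30 min at room temperature. DAPI stained nuclei; confocal imaging scored Nur77 nuclear versus cytoplasmic location.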
Chain of Nuclear receptor subfamily 4immunitygroup A member 1 (Homo sapiens) (P22736 whole entry): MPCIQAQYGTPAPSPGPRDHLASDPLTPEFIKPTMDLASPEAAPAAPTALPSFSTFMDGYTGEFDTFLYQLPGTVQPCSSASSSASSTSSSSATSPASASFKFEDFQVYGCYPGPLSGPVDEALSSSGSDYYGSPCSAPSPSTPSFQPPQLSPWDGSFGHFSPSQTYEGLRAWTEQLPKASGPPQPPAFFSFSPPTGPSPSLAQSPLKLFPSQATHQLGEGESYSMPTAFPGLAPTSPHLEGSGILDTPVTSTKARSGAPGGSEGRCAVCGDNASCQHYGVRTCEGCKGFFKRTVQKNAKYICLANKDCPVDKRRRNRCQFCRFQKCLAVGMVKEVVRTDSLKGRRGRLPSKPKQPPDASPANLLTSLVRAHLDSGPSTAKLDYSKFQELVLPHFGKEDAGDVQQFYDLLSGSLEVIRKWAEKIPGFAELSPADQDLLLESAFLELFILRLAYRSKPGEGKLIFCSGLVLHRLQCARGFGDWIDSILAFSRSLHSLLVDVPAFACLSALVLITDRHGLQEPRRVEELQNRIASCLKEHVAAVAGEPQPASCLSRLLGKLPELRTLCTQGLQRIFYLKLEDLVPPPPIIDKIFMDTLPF

The target is the same in assay [8]. Put plainly: Induction of Nur77 protein translocation from nucleus to cytoplasm in human NCI-H460 cells at 20 nM after 9 hrs by DAPI staining based immunofluorescence microscopic method. It counts as cell-based. A digest of the protocol: as §2
The subject of assay [9] is NCI-H460. Put plainly: Induction of apoptosis in human NCI-H460 cells assessed as necrotic cells at 20 nM after 12 hrs by Annexin V-FITC/propidium iodide staining based flow cytometry (reference value: 0.93%). The format is functional. The procedure, abridged:
as §1

In assay [10] the test system is NCI-H460. Put plainly: Induction of apoptosis in human NCI-H460 cells assessed as late apoptotic cells at 20 nM after 12 hrs by Annexin V-FITC/propidium iodide staining based flow cytometry (reference value: 2.54%). It counts as functional. A digest of the protocol: as §1
The subject of assay [11] is NCI-H460. The assay is described as follows: Induction of apoptosis in human NCI-H460 cells assessed as live cells at 20 nM after 12 hrs by Annexin V-FITC/propidium iodide staining based flow cytometry (reference value: 91.81%). It counts as functional. The procedure, abridged:
as §1

The subject of assay [12] is NCI-H460. The assay is described as follows: Cytotoxicity against human NCI-H460 cells assessed as reduction in cell viability at 50 nM after 48 hrs by MTT assay. The format is functional, cell-based. The procedure, abridged:
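NIH-H460 cells (ATCC; RPMI 1640, 10% FBS, L-glutamine, penicillin/streptomycin) seeded at 3 × 10^3/well, then given medium with 50 nM glycoside for 48 h. MTT ([…]) added for 4 h at 37 °C, formazan dissolved in DMSO, absorbance at 560 nm.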
(In general: Tetrazolium assays rely on reduction of a dye to a coloured formazan, in cell work by metabolically active cells.)

Activity calls are given as the source filed them. The rule behind the calls is not given here.

As to `C[C@H]1O[C@@H](O[C@H]2[C@@H](O)C[C@H](O[C@H]3[C@@H](O)C[C@H](O[C@H]4CC[C@@]5(C)[C@H](CC[C@@H]6[C@@H]5C[C@@H](O)[C@]5(C)[C@@H](C7=CC(=O)OC7)CC[C@]65O)C4)O[C@@H]3C)O[C@@H]2C)C[C@H](O)[C@@H]1O` [DIGOXIN], the Activity in assay [1] is reported as 0.6%; in [2], 4.64%; in assay [3], 90.71%; in [4], 4.06%.
Turning to `C[C@H]1O[C@@H](O[C@H]2[C@@H](O)CC(O[C@H]3CC[C@@]4(C)[C@H](CC[C@@H]5[C@@H]4C[C@@H](O)[C@]4(C)[C@@H](C6=CC(=O)OC6)CC[C@]54O)C3)O[C@@H]2C)C[C@H](O)[C@@H]1O` (stereo not given in full), in assay [5], the outcome was Active.
For `C[C@@H]1OC(O[C@H]2CC[C@@]3(C)[C@H](CC[C@@H]4[C@@H]3C[C@@H](O)[C@]3(C)[C@@H](C5=CC(=O)OC5)CC[C@]43O)C2)[C@@H](O)[C@H](O)[C@@H]1O` (stereo not given in full), the Activity in assay [6] was 25.02%; in assay [7], “Tde”; in assay [9], 4.21%; in [10], 9.01%; in assay [11], 61.75%. Also, the result in assay [8], in [5] and in assay [12] was Active.
`C[C@]12CC[C@H](OC3O[C@H](CO)[C@@H](O[C@@H]4O[C@H](CO)[C@H](O)[C@H](O)[C@H]4O)[C@H](O)[C@H]3O)C[C@H]1CC[C@@H]1[C@@H]2C[C@@H](O)[C@]2(C)[C@@H](C3=CC(=O)OC3)CC[C@]12O` (stereo not given in full): in assay [5], the outcome was Active.
On the same count and under the same terms, then `C[C@]12CC[C@@H](OC3O[C@H](CO)[C@@H](O)[C@H](O)[C@@H]3O)C[C@H]1CC[C@@H]1[C@@H]2C[C@@H](O)[C@]2(C)[C@@H](C3=CC(=O)OC3)CC[C@]12O` (stereo not given in full), with “Active”.
In the case of `C[C@]12CC[C@H](OC3O[C@H](CO)[C@@H](O)[C@H](O)[C@H]3O)C[C@H]1CC[C@@H]1[C@@H]2C[C@@H](O)[C@]2(C)[C@@H](C3=CC(=O)OC3)CC[C@]12O` (stereo not given in full), the outcome in assay [12] was Active.
As to `C[C@]12CC[C@H](OC3OC[C@@H](O)[C@@H](O)[C@H]3O)C[C@H]1CC[C@@H]1[C@@H]2C[C@@H](O)[C@]2(C)[C@@H](C3=CC(=O)OC3)CC[C@]12O` (stereo not given in full), the Activity in assay [6] is 10.21%; in assay [7], “Tde”; in [9], 1.24%; in [10], 4.58%; in [11], 83.97%. Besides, the result in assay [8], in [5] and in assay [12] was Active.
Turning to `C[C@@H]1OC(O[C@H]2CC[C@@]3(C)[C@H](CC[C@@H]4[C@@H]3C[C@@H](O)[C@]3(C)[C@@H](C5=CC(=O)OC5)CC[C@]43O)C2)[C@H](O)[C@H](O)[C@H]1O` (stereo not given in full), the Activity was 9.35% in [6]; “Tde” in assay [7]; 1.55% in assay [9]; 5.5% in assay [10]; 83.59% in assay [11]. In addition, the outcome in assay [8], in [5] and in [12] was Active.
Regarding `C[C@]12CC[C@H](OC3O[C@H](CO)[C@H](O)[C@H](O)[C@H]3O)C[C@H]1CC[C@@H]1[C@@H]2C[C@@H](O)[C@]2(C)[C@@H](C3=CC(=O)OC3)CC[C@]12O` (stereo not given in full), in assay [5], the outcome was Active.
As for `C[C@]12CC[C@H](OC3O[C@H](CO)[C@@H](O[C@@H]4O[C@H](CO)[C@@H](O)[C@H](O)[C@H]4O)[C@H](O)[C@H]3O)C[C@H]1CC[C@@H]1[C@@H]2C[C@@H](O)[C@]2(C)[C@@H](C3=CC(=O)OC3)CC[C@]12O` (stereo not given in full), the result in [5] was Active.
As to `C[C@]12CC[C@@H](O)C[C@H]1CC[C@@H]1[C@@H]2C[C@@H](O)[C@]2(C)[C@@H](C3=CC(=O)OC3)CC[C@]12O`, the result in assay [5] was Active.

Values taken from ChEMBL document CHEMBL4251645, “Synthesis of C3-Neoglycosides of digoxigenin and their anticancer activities” (2018).
